Active and inactive are the calls of the source. The rule behind the calls is not given here.
Columns and labels:
[1] = test system: Staphylococcus epidermidis; assay: Antibacterial activity against methicillin-susceptible Staphylococcus epidermidis isolate CANWARD-2008 81388 after 24 hrs by microtitre broth dilution method; type: functional; details: isolate CANWARD-2008 81388, 24 h
Escherichia coli [2] = assay: Antibacterial activity against gentamicin-resistant Escherichia coli isolate CAN-ICU 61714 after 24 hrs by microtitre broth dilution method; type: functional; details: isolate CAN-ICU 61714, 24 h
Pseudomonas aeruginosa [3] = assay: Antibacterial activity against gentamicin/tobramycin-resistant Pseudomonas aeruginosa isolate CANWARD-2011 96846 after 24 hrs by microtitre broth dilution method; type: functional; details: isolate CANWARD-2011 96846, 24 h
Klebsiella pneumoniae = assay: Antibacterial activity against Klebsiella pneumoniae ATCC 13883 after 24 hrs by microtitre broth dilution method; type: functional; details: ATCC 13883, 24 h
Pseudomonas aeruginosa [4] = assay: Antibacterial activity against multidrug/extremely drug-resistant/colistin-susceptible Pseudomonas aeruginosa isolate 264-104354; type: functional
Pseudomonas aeruginosa [5] = assay: Antibacterial activity against pandrug-resistant Pseudomonas aeruginosa isolate 91433; type: functional
Pseudomonas aeruginosa [6] = assay: Antibacterial activity against pandrug-resistant Pseudomonas aeruginosa isolate 101243; type: functional
Pseudomonas aeruginosa [7] = assay: Antibacterial activity against multidrug-resistant/tobramycin-susceptible Pseudomonas aeruginosa isolate 86141; type: functional
Pseudomonas aeruginosa [8] = assay: Antibacterial activity against multidrug-resistant/tobramycin-susceptible Pseudomonas aeruginosa isolate 79199; type: functional
Pseudomonas aeruginosa [9] = assay: Antibacterial activity against multidrug-resistant/tobramycin-susceptible Pseudomonas aeruginosa isolate 80621; type: functional
Pseudomonas aeruginosa [10] = assay: Antibacterial activity against multidrug-resistant/tobramycin-susceptible Pseudomonas aeruginosa isolate 84745; type: functional
Pseudomonas aeruginosa [11] = assay: Antibacterial activity against multidrug-resistant/tobramycin-susceptible Pseudomonas aeruginosa isolate 85322; type: functional
Escherichia coli [12] = assay: Antibacterial activity against of wild-type Escherichia coli isolate 79768; type: functional
Escherichia coli [13] = assay: Antibacterial activity against fluoroquinolone resistant Escherichia coli isolate 80083 harboring beta-lactamase CTX-M-15/OXA-1; type: functional
Escherichia coli [14] = assay: Antibacterial activity against fluoroquinolone resistant Escherichia coli isolate 80960 harboring beta-lactamase CTX-M-15/TEM-1; type: functional
Escherichia coli [15] = assay: Antibacterial activity against fluoroquinolone resistant Escherichia coli isolate 88273 harboring beta-lactamase CTX-M-15/TEM-1/OXA-1; type: functional
Escherichia coli [16] = assay: Antibacterial activity against fluoroquinolone resistant Escherichia coli isolate N-10-1631 harboring beta-lactamase CTX-M-15/OXA-1; type: functional
Escherichia coli [17] = assay: Antibacterial activity against fluoroquinolone resistant Escherichia coli isolate ECMH01 harboring beta-lactamase NDM-1; type: functional
Acinetobacter baumannii [18] = assay: Antibacterial activity against fluoroquinolone resistant Acinetobacter baumannii isolate ABO27; type: functional
Acinetobacter baumannii [19] = assay: Antibacterial activity against fluoroquinolone resistant Acinetobacter baumannii isolate ABO30; type: functional
Pseudomonas aeruginosa [20] = assay: Bactericidal activity against Pseudomonas aeruginosa PAO1 at 2 times MIC up to 24 hrs by time-kill kinetic study; type: functional
How it was run: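 PAO1 was grown in MH broth with varying concentrations of the test agent; colistin at its MIC served as comparator. Viable counts (CFU) were followed up to 24 h. There were three independent experiments, and each point is the mean of three determinations ± SEM.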

[21] = Cytotoxicity against human JIMT1 cells assessed as reduction in cell viability after 48 hrs by MTS assay; type: toxicity, cell-based, JIMT-1
Pseudomonas aeruginosa [22] = assay: Antibacterial activity against extremely drug-resistant Pseudomonas aeruginosa isolate 104354 infected in Galleria mellonella assessed as larvae survival at 75 mg/kg administered as single dose measured after 96 hrs; type: functional; details: isolate 104354, 96 h
How it was run: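 Galleria mellonella larvae were infected with 10^6 CFU of XDR P. aeruginosa #104354, resistant to all antipseudomonal classes except colistin. A single injected drug dose was given 2 h post-infection: 50 mg/kg with survival read at 24 h, or 75 mg/kg with survival read at 96 h. Controls were infected untreated larvae and PBS-injected larvae. Two independent experiments of 15 larvae each (n = 30).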

Pseudomonas aeruginosa [23] = assay: Antibacterial activity against Pseudomonas aeruginosa PAO1 assessed as fractional inhibitory concentration index after 18 hrs in presence of rifampicin by checkerboard method; type: functional
How it was run: (§1)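 Checkerboard combinations of the hybrid with each partner antibiotic were tested against P. aeruginosa PAO1. Interaction is expressed as the fractional inhibitory concentration (FIC) index: ≤0.5 means synergy, 1–2 no interaction, ≥4 antagonism.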

Pseudomonas aeruginosa [24] = assay: Antibacterial activity against Pseudomonas aeruginosa PAO1 assessed as fractional inhibitory concentration index after 18 hrs in presence of ceftazidime by checkerboard method; type: functional; how it was run: as §1
Pseudomonas aeruginosa [25] = assay: Antibacterial activity against Pseudomonas aeruginosa PAO1 assessed as fractional inhibitory concentration index after 18 hrs in presence of tobramycin by checkerboard method; type: functional; how it was run: as §1
Pseudomonas aeruginosa [26] = assay: Potentiation of ciprofloxacin induced antibacterial activity against multidrug/extremely drug-resistant Pseudomonas aeruginosa isolate PA262-101856 assessed as ciprofloxacin MIC at <= […] ug/ml (reference value: […] to […] ug/ml); type: functional
Pseudomonas aeruginosa [27] = assay: Potentiation of moxifloxacin induced antibacterial activity against multidrug/extremely drug-resistant Pseudomonas aeruginosa isolate PA259-96918 assessed as moxifloxacin MIC at <= […] ug/ml (reference value: […] ug/ml); type: functional
Pseudomonas aeruginosa [28] = assay: Potentiation of moxifloxacin induced antibacterial activity against multidrug/extremely drug-resistant Pseudomonas aeruginosa isolate PA262-101856 assessed as moxifloxacin MIC at <= […] ug/ml (reference value: […] to […] ug/ml); type: functional
Pseudomonas aeruginosa [29] = assay: Potentiation of moxifloxacin induced antibacterial activity against multidrug/extremely drug-resistant Pseudomonas aeruginosa isolate PA264-104354 assessed as moxifloxacin MIC at <= […] ug/ml (reference value: […] to […] ug/ml); type: functional
Pseudomonas aeruginosa [30] = assay: Antibacterial activity against multidrug/extremely drug-resistant Pseudomonas aeruginosa isolate PA262-101856 in presence of <= 4 ug/ml of ciprofloxacin (reference value: 4 ug/ml); type: functional
Pseudomonas aeruginosa [31] = assay: Antibacterial activity against multidrug/extremely drug-resistant/pandrug-resistant Pseudomonas aeruginosa isolate PA259-96918 in presence of <= 4 ug/ml of moxifloxacin (reference value: 2 ug/ml); type: functional
Pseudomonas aeruginosa [32] = assay: Antimicrobial activity against Pseudomonas aeruginosa PAO750; type: functional
How it was run: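 MICs were measured in PAO1 and in PAO750. PAO750 is a PAO1 derivative lacking the MexAB-OprM, MexCD-OprJ, MexEF-OprN, MexJK and MexXY efflux pumps and the outer membrane protein OpmH.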

Pseudomonas aeruginosa [33] = assay: Antimicrobial activity against Pseudomonas aeruginosa PAO1 assessed as outer membrane damage at 8 ug/ml after 3 to 4 hrs by uranyl acetate staining based transmission electron microscopy; type: functional
How it was run: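 PAO1 in Mueller-Hinton broth was exposed to 8 µg/mL at 37 °C (3 h in the legend, 4 h in the text). Untreated cells were the reference. Morphology was imaged by transmission electron microscopy at 75 kV.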

[34] = Inhibition of Pseudomonas aeruginosa DNA gyrase A assessed as inhibition of DNA supercoiling using PBR322 DNA as substrate after 30 mins by SYBR Gold staining based agarose gel electrophoresis
Pseudomonas aeruginosa [35] = assay: Ratio of MIC for Pseudomonas aeruginosa PAO1 after 25 serial passages to MIC for Pseudomonas aeruginosa PAO1 prior to 25 serial passages; type: functional
How it was run: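 P. aeruginosa PAO1 exposed to sub-inhibitory (0.5 x MIC) drug over successive subcultures as a resistance-selection procedure. MIC compared after versus before passaging.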

COc1c(N2C[C@@H]3CCCN(CCCCCCCCCCCCO[C@@H]4[C@@H](O[C@H]5O[C@H](CO)[C@@H](O)[C@H](N)[C@H]5O)[C@H](N)C[C@H](N)[C@H]4O[C@H]4O[C@H](CN)[C@@H](O)C[C@H]4N)[C@@H]3C2)c(F)cc2c(=O)c(C(=O)O)cn(C3CC3)c12.Cl.Cl.Cl.Cl.Cl
MIC [1]: 2 µg/mL
MIC (Escherichia coli [2]): 4 µg/mL
MIC (Pseudomonas aeruginosa [3]): 4 µg/mL
MIC (Klebsiella pneumoniae): 1 µg/mL
MIC (Pseudomonas aeruginosa [4]): 4 µg/mL
MIC (Pseudomonas aeruginosa [5]): 8 µg/mL
MIC (Pseudomonas aeruginosa [6]): 8 µg/mL
MIC (Pseudomonas aeruginosa [7]): 4 µg/mL
MIC (Pseudomonas aeruginosa [8]): 8 µg/mL
MIC (Pseudomonas aeruginosa [9]): 8 µg/mL
MIC (Pseudomonas aeruginosa [10]): 8 µg/mL
MIC (Pseudomonas aeruginosa [11]): 8 µg/mL
MIC (Escherichia coli [12]): ≤ 2 µg/mL
MIC (Escherichia coli [13]): ≥ 64 µg/mL
MIC (Escherichia coli [14]): ≥ 64 µg/mL
MIC (Escherichia coli [15]): ≥ 64 µg/mL
MIC (Escherichia coli [16]): ≥ 64 µg/mL
MIC (Escherichia coli [17]): ≥ 64 µg/mL
MIC (Acinetobacter baumannii [18]): 8 to 64 µg/mL
MIC (Acinetobacter baumannii [19]): 8 to 64 µg/mL
Activity (Pseudomonas aeruginosa [20]): Active
CC50 at 48 h [21]: > 30 µM
survival at 75 mg/kg (Pseudomonas aeruginosa [22]): 20%
fractional inhibitory concentration index (FICI) (Pseudomonas aeruginosa [23]): 0.15
fractional inhibitory concentration index (FICI) (Pseudomonas aeruginosa [24]): 0.37
fractional inhibitory concentration index (FICI) (Pseudomonas aeruginosa [25]): >2
MIC (Pseudomonas aeruginosa [26]): 1 µg/mL
MIC (Pseudomonas aeruginosa [27]): < 1 µg/mL
MIC (Pseudomonas aeruginosa [28]): 2 µg/mL
MIC (Pseudomonas aeruginosa [29]): 1 µg/mL
MIC (Pseudomonas aeruginosa [30]): < 0.5 µg/mL
MIC (Pseudomonas aeruginosa [31]): < 1 µg/mL
MIC (Pseudomonas aeruginosa [32]): 0.5 µg/mL
Activity (Pseudomonas aeruginosa [33]): Active
IC50 [34]: 54.7 µM
Ratio (Pseudomonas aeruginosa [35]): 2
